Screening data deposited in PubChem by Johns Hopkins Ion Channel Center.
The list is not random: actives were taken first. Their share in the collection is about 3.5%.
RGS4 act = RGS4 potentiators or activators, primary screen, cell-based, HEK293 M3R inducible RGS4, calcium flux | carbachol calcium flux Fluo4; active compounds read low | 310,000 tested, 0.92% active | B-score at 10 µM;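 active = B-score of the integrated calcium signal more than 4 SD below the library mean, with starting fluorescence not abnormally high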;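 also: negative B-score means reduced calcium response which marks RGS4 activation or potentiation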
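Detection: kinetic calcium fluorescence imaging with Fluo4-AM dye, 2 µM / Material: HEK293 cells with stable M3R and inducible RGS4 / Schedule: recording 10 s baseline at 1 Hz, 100 s post-agonist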
MrgX1 antag = antagonists of human MrgX1 receptor, primary screen, HEK293 cells, Fluo-4 calcium flux; Mas-related G-protein coupled receptor member X1 (Homo sapiens), Q96LB2; BAM8-22 antagonism; active compounds read low; B-score at 10 µM; 310,000 tested, 1.3% active;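 active = calcium-response B-score plate-corrected more than 3 library SD below zero, starting fluorescence within 5 deviations, no agonist response on first addition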;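 also: peak minus trough fluorescence over baseline after final BAM8-22 challenge near maximal dose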
Target sequence (Q96LB2 whole entry, looked up): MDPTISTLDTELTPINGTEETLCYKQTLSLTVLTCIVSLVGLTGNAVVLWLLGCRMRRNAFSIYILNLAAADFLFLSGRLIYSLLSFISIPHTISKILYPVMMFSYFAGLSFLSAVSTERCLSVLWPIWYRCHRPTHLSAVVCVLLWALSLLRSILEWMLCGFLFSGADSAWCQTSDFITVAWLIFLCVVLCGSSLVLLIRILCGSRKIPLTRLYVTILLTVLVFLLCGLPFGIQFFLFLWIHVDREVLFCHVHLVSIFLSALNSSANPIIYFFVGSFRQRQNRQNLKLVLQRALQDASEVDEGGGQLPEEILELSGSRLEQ
RGS4 block = RGS4 inhibitors, primary screen, cell-based, HEK293 M3R inducible RGS4, calcium flux; B-score at 10 µM; 310,000 tested, 0.45% active; Regulator of G-protein signaling 4 (Homo sapiens), P49798; Fluo-4 calcium flux; active compounds read high; triggered by carbachol at its EC20;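 active = B-score, a plate-corrected calcium signal, over three deviations above library mean, with baseline fluorescence within five deviations of library mean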;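 also: RGS4 expression induced by doxycycline in cells with stable M3 receptor; B-score is computed from the integrated fluorescence ratio over baseline after carbachol; higher B-score means a larger calcium signal and so more RGS4 inhibition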
Target sequence (P49798 whole entry, looked up): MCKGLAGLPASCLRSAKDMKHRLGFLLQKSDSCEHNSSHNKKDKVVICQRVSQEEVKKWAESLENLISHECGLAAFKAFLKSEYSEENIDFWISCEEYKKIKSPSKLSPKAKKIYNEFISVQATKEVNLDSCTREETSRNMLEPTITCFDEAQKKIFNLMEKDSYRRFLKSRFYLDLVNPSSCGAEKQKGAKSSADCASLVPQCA
MrgX1 PAM = positive allosteric modulators of MrgX1, primary screen, HEK293 cells, Fluo-4 calcium flux; AID 588675, 2011; 310,000 tested, 0.63% active; FDSS; active compounds read high; Mas-related G-protein coupled receptor member X1 (Homo sapiens), Q96LB2; B-score at 10 µM;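 active = plate-corrected calcium response at least 3 library SD above typical, normal starting fluorescence, not activating the receptor alone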;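 also: compound read alongside a low EC10 to EC30 dose of BAM8-22 agonist; peak minus trough fluorescence over baseline measured at the second addition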
MrgX1 ag = agonists of human MrgX1 receptor, primary screen, HEK293 cells, Fluo-4 calcium flux; Mas-related G-protein coupled receptor member X1 (Homo sapiens), Q96LB2; Fluo-4 calcium fluorescence, agonist mode; active compounds read high; B-score at 10 µM; 310,000 tested, 0.44% active; AID 588627, 2011;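 active = calcium response B-score plate-corrected fluorescence ratio at least 3 library SD, with starting fluorescence B-score inside 5 SD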
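System – MrgX1-expressing HEK293 cells · Incubation – cells plated overnight, dye loaded 0.5 h 37 °C, 0.5 h room temperature · Technique – kinetic Fluo-4 NW fluorescence of intracellular calcium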
RGS4 inh valid = enhanced carbachol calcium response, M3R/RGS4 cells, RGS4 inhibitor project, cell-based, validation screen, HEK293 M3R/RGS4, calcium flux; shares compounds with RGS4 block; carbachol calcium Fluo-4 fluorescence; carbachol added at its EC20; 0 = buffer wells, 100 = carbachol control; calcium response, % at 10 µM; 1,700 tested, 65% active; AID 492999, 2010;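 active = duplicate-averaged calcium response above the buffer-only control mean plus 5 SD of those controls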;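 also: integrated fluorescence ratio F max minus min over baseline F0; higher response in RGS4-induced cells means RGS4 inhibition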
RGS4 uninduced = carbachol calcium response in non-induced M3R cells, confirmation, counter-screen for RGS4 inhibitor project, cell-based, HEK293 M3R. shares compounds with RGS4 block. carbachol calcium Fluo-4; submaximal (EC20) carbachol stimulus; buffer wells 0%, carbachol control wells 100%. activity (percent), % at 10 µM. 1,900 tested, 20% active. AID 493000, 2010; call rule not given here;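 also: RGS4 induction absent so cells express M3R without RGS4; higher means more calcium signal and flags a non-specific hit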
RGS4 inh ctr2 = second counter-screen for RGS4 inhibitors: non-induced cells without carbachol | calcium response (agonist-mode artifact), % at 10 µM | AID 493001 | HEK293 M3R/RGS4 non-induced, Fluo-4 calcium, no carbachol; normalised: buffer wells 0%, carbachol wells 100% | shares compounds with RGS4 block | 1,900 tested, 22% active;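 active = duplicate-averaged calcium rise in uninduced cells above buffer wells' mean plus 5 SD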
Of the large screens only hits and unclear results are named; the others gave an inactive call (follow-up assays come after a bar, where shown).

O/N=C/c1cn(-c2ccccc2)nc1-c1ccc2c(c1)OCCO2	none
S=C(Nc1ccccc1)Nc1ccc(Cl)cc1Cl	none
Cc1ccc(/C=C/C(=O)N2CCN(c3ncccn3)CC2)o1	RGS4 block 13.9 | RGS4 inh valid 17.0% | RGS4 uninduced inactive | RGS4 inh ctr2 inactive
COCCNC(=O)c1cc(C(=O)CC(C)C)c[nH]1	none
CCCCN(C(=O)c1cc(CC)c(C)s1)c1c(N)n(CCC)c(=O)[nH]c1=O	none
O=c1c(O)c(-c2ccc(O)c(O)c2)oc2cc(O)cc(O)c12	RGS4 block 5, MrgX1 PAM 8.8 | RGS4 inh valid 34% | RGS4 uninduced 40% | RGS4 inh ctr2 inactive
COc1ccc(S(=O)(=O)N(CC(=O)NCc2cccnc2)c2ccc(F)cc2)cc1OC	none
CCc1ccc2c(c1)c(N=NC1=NC(=O)CS1)c(O)n2C	none | RGS4 uninduced inactive | RGS4 inh ctr2 inactive
COc1ccc(/C=C(\NC(=O)c2ccccc2)C(=O)NCc2cccnc2)cc1	none | RGS4 inh valid inactive | RGS4 uninduced inactive | RGS4 inh ctr2 inactive
COC(=O)c1cc2c(ccn2-c2ccc(F)cc2)n1CC(C)C	RGS4 block 11 | RGS4 inh valid 36% | RGS4 uninduced inactive | RGS4 inh ctr2 inactive
CC(C)(CO)NS(=O)(=O)c1ccc2c(c1)C(=NO)c1cc(S(=O)(=O)NC(C)(C)CO)ccc1-2	RGS4 block 11.2 | RGS4 inh valid 16.0% | RGS4 uninduced inactive | RGS4 inh ctr2 inactive
COC(=O)C1CCN(Cc2cc(=O)oc3cc(C)c(Cl)cc23)CC1	RGS4 block 12 | RGS4 inh valid 16% | RGS4 uninduced inactive | RGS4 inh ctr2 inactive
Cc1cc(C)c(S(=O)(=O)N2CCCCC2CCNC(=O)C(=O)NC2CC2)c(C)c1 (stereo not given)	none
COc1ccc(C2=NN(CN3C(=O)C(=O)c4ccccc43)C(c3ccc(Br)cc3)C2)cc1 (stereo not given)	RGS4 block 11.3 | RGS4 inh valid 38.5% | RGS4 uninduced 42.5% | RGS4 inh ctr2 inactive
O=C1ON=C(c2ccccc2)/C1=C/c1ccccc1	none | RGS4 inh valid inactive | RGS4 uninduced inactive | RGS4 inh ctr2 inactive
Cc1cc(C2(c3ccc(O)c(C)c3)C(=O)N(C)c3ccc(Br)cc32)ccc1O	RGS4 block 13 | RGS4 inh valid 28% | RGS4 uninduced inactive | RGS4 inh ctr2 inactive
COc1ccccc1NC(=O)c1cc2ccc(O)cc2o/c1=N\O	none | RGS4 inh valid inactive | RGS4 uninduced inactive | RGS4 inh ctr2 inactive
Oc1ccc(-c2nc(-c3ccc(O)c(O)c3)cs2)cc1	none | RGS4 inh valid inactive | RGS4 uninduced inactive | RGS4 inh ctr2 inactive
CCOC(=O)c1c(C)[nH]c(C(=O)CN2C(=O)NC(C)(c3ccc4ccccc4c3)C2=O)c1C (stereo not given)	RGS4 block 5.7 | RGS4 inh valid 9.0% | RGS4 uninduced inactive | RGS4 inh ctr2 inactive
COc1ccc(OC)c(NC(=O)c2sc3nc(Cc4ccccc4)cc(C(F)(F)F)c3c2N)c1	none
COCCn1c(SCC(=O)Nc2cc(C)on2)nnc1-c1ccccc1	none
CC(NC(=O)/C(C#N)=C/c1ccc(C(=O)O)cc1)c1ccccc1 (stereo not given)	RGS4 block 13 | RGS4 inh valid 44% | RGS4 uninduced 40% | RGS4 inh ctr2 inactive
COc1ccc(/C=C/C(=O)c2ccc([N+](=O)[O-])o2)cc1	RGS4 block 11 | RGS4 inh valid 25% | RGS4 uninduced 32% | RGS4 inh ctr2 inactive
CCOC(=O)C1CCN(C(C(=O)NC2CCCC2)c2ccc(C)cc2)CC1 (stereo not given)	RGS4 block 5.31 | RGS4 inh valid 21.0% | RGS4 uninduced inactive | RGS4 inh ctr2 inactive
O=C(Nc1ccc(S(=O)(=O)Nc2cnc3ccccc3n2)cc1)c1ccc(Cl)c([N+](=O)[O-])c1	RGS4 block 8.9, MrgX1 PAM 17 | RGS4 inh valid 14% | RGS4 uninduced 56% | RGS4 inh ctr2 inactive
Cc1cc(NC(=O)CSCC(=O)N(c2cccc(Cl)c2)C(C(=O)NC2CCCCC2)c2ccc(O)c(O)c2)no1 (stereo not given)	none
CCCc1sc(N/N=C/c2ccccn2)nc1-c1ccc(Br)cc1	none | RGS4 uninduced inactive | RGS4 inh ctr2 inactive
Cc1cccc(OCCn2nnc3ccccc32)c1C	none
CCOC(=O)/C=C/C(=O)OCC(=O)N1CCN(C(=O)c2ccco2)CC1	RGS4 block 5.7 | RGS4 inh valid 18% | RGS4 uninduced inactive | RGS4 inh ctr2 inactive
Cc1ccc(NC(=O)CNC(=O)Cn2cnc3sc(C)c(C)c3c2=O)cc1F	RGS4 block 6.9 | RGS4 inh valid 19% | RGS4 uninduced 48% | RGS4 inh ctr2 inactive
CCCCC(=O)Nc1nnc(SCC(=O)NCC2CCCO2)s1 (stereo not given)	none
COc1cc2c(C(=O)N3CCOCC3)c(CSc3ccccc3)n(C)c2cc1Br	none
CN(C)c1cccc(C(=O)Nc2nnc(Cc3ccccc3)s2)c1	none
O=C(Cc1ccc(F)cc1)Nc1nnc(SCC(=O)N2CCCCC2)s1	none
COCCNC(=S)NN=C1CCCCCC1	none (no result: MrgX1 antag, MrgX1 PAM, MrgX1 ag)
COc1ccccc1N(C(=O)c1csnn1)C(C(=O)NC1CCCC1)c1ccccc1 (stereo not given)	none
Cc1ccc2nc(NNC(=O)c3ccc(S(=O)(=O)N4CCc5ccccc5C4)cc3)sc2c1	none | RGS4 uninduced inactive | RGS4 inh ctr2 inactive
Oc1nc(Nc2ccc(Cl)cc2Cl)sc1/C=C1\C=Nc2ccccc21	RGS4 block 5.73 | RGS4 inh valid 10.5% | RGS4 uninduced inactive | RGS4 inh ctr2 20.0%
COc1ccc(C2=Nn3c(nnc3C3CCCCC3)SC2)cc1OC	RGS4 block 11 | RGS4 inh valid 22% | RGS4 uninduced 49% | RGS4 inh ctr2 inactive
O=c1[nH]c(-c2ccccc2Cl)nc2c1sc(=S)n2-c1ccccc1	RGS4 block 5.1 (no result: MrgX1 antag, MrgX1 PAM, MrgX1 ag) | RGS4 inh valid 12% | RGS4 uninduced inactive | RGS4 inh ctr2 inactive
CCOC(=O)[C@@H]1[C@H]2COc3ccc(Br)cc3[C@@H]2N2C(=O)N(c3ccc(Cl)cc3)C(=O)[C@]12C	none | RGS4 uninduced inactive | RGS4 inh ctr2 inactive
CO/N=C/NC(=O)C1=NOC(CNc2ncc(C(F)(F)F)cc2Cl)C1 (stereo not given)	none
O=C(CN(Cc1ccccc1)S(=O)(=O)c1ccccc1)N/N=C/c1ccc2c(c1)OCO2	none | RGS4 uninduced inactive | RGS4 inh ctr2 inactive
COc1ccc2o/c(=N\O)c(C(=O)Nc3ccc(C)cc3)cc2c1	RGS4 block 11.8 (no result: MrgX1 antag, MrgX1 PAM, MrgX1 ag) | RGS4 inh valid 14.5% | RGS4 uninduced inactive | RGS4 inh ctr2 inactive
CCc1ccc2nc(NC(=O)c3cc(C)on3)sc2c1	RGS4 block 6.39 | RGS4 inh valid 25.0% | RGS4 uninduced 36.5% | RGS4 inh ctr2 inactive
COc1ccc2[nH]c(=O)c(CN(C3CCCCC3)C(c3nnnn3Cc3ccco3)C(C)C)cc2c1 (stereo not given)	MrgX1 antag -4.55, RGS4 block 7.63 | RGS4 inh valid 7.5% | RGS4 uninduced inactive | RGS4 inh ctr2 24.0%
